Source: PMC10187672 (RNA, 2023)
Several values for one entry are separate records, joined by “and”; a condition that tells them apart may be missing. Equal values may be shown once.

Tests used:
[1] = tested on: TCR-β minigene mRNA (NMD) in HeLa cells; assay: NMD assay, RT-qPCR of TCR-β minigene mRNA in PTC− and PTC+ HeLa cells; type: cell-based; details: for TCR-β mRNA levels in PTC+ cells / TCR-β mRNA levels in PTC− cells: normalized to β-actin; for TCR-β mRNA levels in PTC− cells: PTC− HeLa cells
Outline: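 HeLa cells carrying a TCR-β minigene with or without a PTC were seeded at 100,000/well and exposed to compound across a concentration series for 1 h or 5 h. Total RNA was TRIzol-extracted, and 500 ng was reverse-transcribed with oligo(dT) primer. EvaGreen qPCR followed, with TCR-β normalized to β-actin. n = 3 ± SD.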

[2] = tested on: 4A1^F163L/4A2^− eHAP1 cells; assay: RT-qPCR of FF-4.04 and FF-4.06 reporter mRNA; type: cell-based; details: 5 h exposure, normalized to GAPDH, relative to DMSO
Outline: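 Cells were nucleofected with the PTC-containing or control FLuc-β-globin reporter and selected as a pool in G418 (1.6 mg/mL). They were seeded at 250,000/well and exposed to compound for 5 h. After TRIzol extraction and oligo(dT) cDNA synthesis, EvaGreen qPCR used β-globin (HBB) primers. Values were normalized to GAPDH and expressed relative to DMSO.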

[3] = tested on: SC35 mRNA in 4A1^F163L/4A2^− eHAP1 cells; assay: RT-qPCR of endogenous SC35 and HPRT mRNA; type: cell-based; details: 5 h exposure, normalized to β-actin
Outline: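 Cells were seeded at 250,000/well and given a concentration series of compound for 5 h. Total RNA was TRIzol-extracted, and 500 ng was reverse-transcribed with oligo(dT) primer. EvaGreen qPCR measured SC35 and HPRT, normalized to β-actin and expressed as fold change versus DMSO.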

[4] = tested on: Krebs-2 translation extracts; assay: In vitro translation of FF/HCV/Ren bicistronic reporter mRNAs; type: biochemical; details: Krebs-2 extracts, 1 h at 30°C
Outline: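 Reporter mRNAs were used at 10 ng/µL final. FLuc and RLuc activities were read by luminometry, and RLU were normalized to DMSO vehicle controls.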

[5] = molecular target: T1, eIF4A3 (Homo sapiens, UniProt P38919); assay: Fluorescence polarization; type: binding; details: 10 µM compound, 1 mM AMPPNP
[6] = molecular target: T2, eIF4A1 (Homo sapiens, UniProt P60842); assay: FP dissociation of preformed protein•ATP•RNA•compound complexes; type: binding; details: 10 µM compound, 1 mM ATP, 1000-fold molar excess unlabeled poly r(AG)8 RNA
Outline: (§1)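 Recombinant His6-tagged human protein was expressed in E. coli BL21(DE3) and Ni-NTA purified. Complexes were preformed for 30 min at RT in the dark in FP buffer (HEPES-NaOH pH 8, 0.1% DMSO) with 1.5 µM protein, 10 nM FAM-poly r(AG)8 and 1 mM ATP. DMSO reactions used 25 µM protein. After adding 10 µM unlabeled RNA, FP was read every 10 sec. Half-life came from a one-phase exponential decay fit (Y0 = 1, plateau = 0).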

[7] = molecular target: T1, eIF4A3; assay: as above; type: binding; details: 10 µM compound, 1 mM ATP, 1000-fold molar excess unlabeled poly r(AG)8 RNA
Outline: as §1

[8] = tested on: HeLa cells harboring a (TCR)-β minigene; assay: [35S]-Methionine labeling of de novo protein synthesis; type: cell-based; details: 1 h exposure, labeling last 15 min
Outline: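 PTC+ minigene HeLa cells were seeded at 50,000/well and treated with compound for 1 h the next day, with [35S]-Met/Cys added for the final 15 min. Cells were washed and lysed in RIPA buffer, and lysates were spotted on paper and TCA-precipitated. Radioactivity was measured by scintillation counting and normalized to total protein. n = 3 ± SD.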

[9] = tested on: 4A1^F163L/4A2^− eHAP1 cells; assay: Luciferase NMD reporter assay; type: cell-based; details: 6 h exposure
Outline: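 Cells were transfected at 75% confluency with an FLuc-β-globin plasmid (PTC-containing or control, with or without an upstream HCV IRES) plus an HCV-IRES RLuc plasmid. The next day they were reseeded and left to recover for 24 h, then given compound for 6 h. Cells were lysed and both luciferases read by luminometry. n = 3 ± SD.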

[10] = molecular target: T2, eIF4A1; assay: Fluorescence polarization; type: binding; details: 10 µM compound, 1 mM AMPPNP

T1 sequence (P38919 whole entry, species assumed): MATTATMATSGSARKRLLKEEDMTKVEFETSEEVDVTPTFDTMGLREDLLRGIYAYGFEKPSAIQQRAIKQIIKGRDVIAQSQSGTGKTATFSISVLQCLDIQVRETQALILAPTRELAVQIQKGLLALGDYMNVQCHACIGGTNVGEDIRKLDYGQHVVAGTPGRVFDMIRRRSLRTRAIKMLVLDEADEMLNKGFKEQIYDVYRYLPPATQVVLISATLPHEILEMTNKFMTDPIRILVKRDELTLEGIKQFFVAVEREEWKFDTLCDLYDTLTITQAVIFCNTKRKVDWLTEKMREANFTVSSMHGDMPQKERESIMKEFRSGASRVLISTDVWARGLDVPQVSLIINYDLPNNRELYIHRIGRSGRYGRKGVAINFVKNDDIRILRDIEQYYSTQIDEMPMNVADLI
T2 sequence (P60842 whole entry, species assumed): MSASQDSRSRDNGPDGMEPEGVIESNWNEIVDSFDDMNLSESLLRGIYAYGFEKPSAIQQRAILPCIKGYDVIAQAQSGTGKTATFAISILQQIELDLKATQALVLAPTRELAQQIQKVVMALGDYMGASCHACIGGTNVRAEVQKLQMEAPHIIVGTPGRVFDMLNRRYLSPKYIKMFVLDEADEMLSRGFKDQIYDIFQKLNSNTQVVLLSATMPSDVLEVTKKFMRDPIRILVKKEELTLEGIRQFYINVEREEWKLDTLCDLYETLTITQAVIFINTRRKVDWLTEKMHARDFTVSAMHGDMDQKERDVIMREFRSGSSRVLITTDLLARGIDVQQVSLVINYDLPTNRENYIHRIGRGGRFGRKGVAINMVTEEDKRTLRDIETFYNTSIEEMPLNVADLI

Row | Compound | TCR-β mRNA levels in PTC+ cells ([1]; PTC+ HeLa cells, 5 h exposure) | TCR-β mRNA levels in PTC− cells ([1]; 5 h exposure) | FF-4.06 (NMD reporter) mRNA levels [2] | HPRT mRNA levels [3] | SC35 mRNA levels relative to DMSO controls [3] | Translational response of all three reporters (AG, UC, NMD 5′ leaders) [4] | Clamping of eIF4A3 to poly r(AG)8 RNA (ΔmP relative to DMSO) [5] | Fitted half-life T(1/2) of eIF4A1•ATP•RNA•compound complex [6] | Fitted half-life T(1/2) of eIF4A3•ATP•RNA•compound complex [7] | Effect on TCR-β minigene mRNA levels ([1]; PTC+ HeLa cells, 1 µM compound for 1 h) | 35S-Met incorporation into proteins (translation) [8] | Luc expression from FF-4.04 or FF-4.06 reporters ([9]; 300 nM, both reporters) | RLuc expression from internal HCV/Ren control [9] | Expression of HCV/FF-4.04 and HCV/FF-4.06 reporters ([9]; titration range tested) | Translational response of reporter mRNA with polypurine ([AG]10) 5′ leader [4] | Clamping of eIF4A1 to poly r(AG)8 RNA (ΔmP relative to DMSO) [10] | Increase of PTC+ mRNA levels ([1]; PTC+ HeLa cells, 1 h exposure, highest concentration tested (200 nM)) | Increase of PTC+ mRNA levels ([1]; PTC+ HeLa cells, 5 h exposure) [fold]
1 | C[C@@H]1C[C@@H]([C@H](O)CC2CC(=O)NC(=O)C2)C(=O)[C@@H](C)C1 [CHX, cycloheximide] | significantly increased | no impact | increased | not increased | significant increase | equally responsive | – | – | – | – | – | – | – | – | – | – | – | –
2 | CONC(=O)[C@H]1[C@@H](O)[C@@]2(O)c3c(OC)cc(OC)cc3O[C@@]2(c2ccc(OC)cc2)[C@@H]1c1ccccc1 [CR-1-31B] | substantial stabilization | – | increased only in the presence of CHX | not increased | did not significantly change | – | able to induce clamping | 0.833 ± 0.005 h | 0.4 ± 0.0067 h | no significant effect | translation was blocked | approximately twofold | No change | neither reporter showed a change in expression | conferred CR-1-31B responsiveness | – | – | –
3 | CC(/C=C/C(C)=C/[C@@H]1Cc2nc(cs2)[C@@H](C)C[C@@H](N)CC(=O)O[C@@H](C)C/C(C)=C/C=C\C(=O)O1)=C\CN(C)C [PatA, pateamine A] | Stabilization of TCR-β mRNA | but not PTC− cells | – | not increased | significant increase | equally inhibited all reporters | clamping was observed | 1.83 h and 1.83 ± 0.0233 h | 3.05 h and 3.05 ± 0.02 h | – | translation was blocked | – | – | – | – | clamping was observed | approximately threefold | 10
4 | COc1ccc([C@@]23Oc4cc(OC)cc(OC)c4[C@]2(O)[C@H](O)[C@H](C(=O)N(C)C)[C@H]3c2ccccc2)cc1 [RocA] | – | – | – | – | – | – | able to induce clamping | – | – | – | – | – | – | – | – | – | – | –
5 | COC(=O)[C@H]1[C@@H](O)[C@@]2(O)c3c(OC)cc(O[C@@H]4O[C@@H]([C@H](O)CO)CO[C@H]4OC)cc3O[C@@]2(c2ccc(OC)cc2)[C@@H]1c1ccccc1 [silvestrol] | – | – | – | – | – | – | able to induce clamping | – | – | – | – | – | – | – | – | – | – | –
